An excerpt weighted towards active compounds, which were near 3.5% of everything screened.
MrgX1 agonist – human MrgX1 receptor agonism, primary screen. MrgX1-HEK293 cells, Fluo-4 calcium fluorescence, agonist mode; stronger effect = higher value. B-score at 10 µM. actives 0.44% (n = 310,000). AID 588627;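 active = calcium response B-score plate-corrected fluorescence ratio at least 3 library SD, with starting fluorescence B-score inside 5 SD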
Target sequence (Q96LB2 whole entry, looked up): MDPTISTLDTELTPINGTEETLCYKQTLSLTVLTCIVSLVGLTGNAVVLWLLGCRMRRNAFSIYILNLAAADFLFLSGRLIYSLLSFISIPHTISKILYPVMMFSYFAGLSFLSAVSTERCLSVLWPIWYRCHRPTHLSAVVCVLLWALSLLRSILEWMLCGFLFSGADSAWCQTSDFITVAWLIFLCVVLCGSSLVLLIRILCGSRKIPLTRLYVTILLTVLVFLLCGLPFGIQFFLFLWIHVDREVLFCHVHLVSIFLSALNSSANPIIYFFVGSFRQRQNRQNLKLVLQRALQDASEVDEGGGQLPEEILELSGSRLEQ
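Material – MrgX1-expressing HEK293 cells · Input – 15,000 cells seeded per well · Dosing – compound as first of three additions · Times – overnight seeding, then 1 h dark dye loading · Measured by – kinetic Fluo-4 NW fluorescence of intracellular calcium · Read-out – B-scored fluorescence response ratio · Benchmarks – positive and negative control wells on each plate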
MrgX1 PAM – human MrgX1 positive allosteric modulation, primary screen | MrgX1-HEK293, Fluo-4 calcium flux, FDSS; stronger effect = higher value | B-score at 10 µM | actives 0.63% (n = 310,000) | AID 588675;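 active = plate-corrected calcium response at least 3 library SD above typical, normal starting fluorescence, not activating the receptor alone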;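 note: compound read alongside a low EC10 to EC30 dose of BAM8-22 agonist; peak minus trough fluorescence over baseline measured at the second addition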
MrgX1 antag – antagonists of human MrgX1 receptor. Q96LB2. MRGX1-HEK293 calcium flux, Fluo-4, BAM8-22 antagonism; stronger effect = lower value. B-score at 10 µM. actives 1.3% (n = 310,000). AID 588676;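 active = calcium-response B-score plate-corrected more than 3 library SD below zero, starting fluorescence within 5 deviations, no agonist response on first addition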;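 note: peak minus trough fluorescence over baseline after final BAM8-22 challenge near maximal dose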
RGS4 act – potentiators or activators of RGS4 | B-score at 10 µM | actives 0.92% (n = 310,000) | HEK293 M3R/inducible RGS4, carbachol calcium flux Fluo4; stronger effect = lower value;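 active = B-score of the integrated calcium signal more than 4 SD below the library mean, with starting fluorescence not abnormally high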;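 note: negative B-score means reduced calcium response which marks RGS4 activation or potentiation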
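Detection: kinetic calcium fluorescence imaging with Fluo4-AM dye, 2 µM / Material: HEK293 cells with stable M3R and inducible RGS4 / Schedule: recording 10 s baseline at 1 Hz, 100 s post-agonist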
RGS4 block – human RGS4 inhibition. actives 0.45% (n = 310,000). P49798. HEK293 M3R/RGS4 inducible, Fluo-4 calcium flux; stronger effect = higher value; triggered by carbachol at its EC20. B-score at 10 µM;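 active = B-score, a plate-corrected calcium signal, over three deviations above library mean, with baseline fluorescence within five deviations of library mean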;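 note: RGS4 expression induced by doxycycline in cells with stable M3 receptor; B-score is computed from the integrated fluorescence ratio over baseline after carbachol; higher B-score means a larger calcium signal and so more RGS4 inhibition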
Target sequence (P49798 whole entry, looked up): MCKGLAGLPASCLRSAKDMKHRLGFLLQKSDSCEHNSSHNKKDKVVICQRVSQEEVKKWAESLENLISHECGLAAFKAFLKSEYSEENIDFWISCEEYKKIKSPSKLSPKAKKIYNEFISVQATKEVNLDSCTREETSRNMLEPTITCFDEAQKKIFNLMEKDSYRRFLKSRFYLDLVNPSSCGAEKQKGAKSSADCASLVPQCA
MrgX1 ant reconf – reconfirmed antagonist of human MrgX1 receptor signaling. shares compounds with MrgX1 antag. MrgX1-HEK293, BAM8-22 calcium flux, Fluo-4; stronger effect = lower value. remaining BAM8-22 calcium response % of control (stronger effect = lower value), % at 10 µM. actives 19% (n = 2,300). AID 602420;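 active = remaining agonist calcium response no higher than 100% minus 3 SD of agonist-only control wells, with starting fluorescence near control levels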;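 note: agonist BAM8-22 given at a near maximal EC90 to ECmax level; peak minus minimum fluorescence divided by baseline after agonist addition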
HEK293 Ca flux – counter-screen for MrgX1 antagonists: effect in parental HEK293 cells | shares compounds with MrgX1 antag | fluorescence ratio F(max-min)/F0 at 10 µM | actives 2% (n = 4,000) | Fluo-4 calcium fluorescence, FDSS;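 active = duplicate-averaged calcium fluorescence ratio at least three times the standard deviation of buffer wells, a nonspecific response in parental cells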
HEK293 Ca counter – MrgX1 allosteric activator counter-screen hit in parental HEK293 cells. fluorescence ratio F(max-min)/F0 at 10 µM. shares compounds with MrgX1 antag. actives 0.4% (n = 4,000). parental HEK293 calcium flux, Fluo-4 fluorescence ratio; stronger effect = higher value;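 active = calcium fluorescence ratio, averaged over duplicates, at least 3 SD of the buffer-well ratio, meaning a nonspecific response in receptor-free cells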;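 note: untransfected parental HEK293 lacking MrgX1 used as counterscreen for MrgX1 allosteric activators; fluorescence change taken during the second addition on a kinetic imager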
HEK293 Ca cntr2 – MrgX1 activator counter-screen hit in parental HEK293 cells; fluorescence ratio F(max-min)/F0 at 10 µM; Fluo-4 calcium fluorescence (FDSS); stronger effect = higher value; shares compounds with MrgX1 antag; AID 624115; actives 8.7% (n = 4,000);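 active = calcium fluorescence ratio at least three times the spread of buffer wells, meaning a non-specific response in parental cells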
* hit, by the source's call.

Results for CC(=O)Oc1ccc(/C=C2/SC(=S)N(Cc3ccccc3)C2=O)cc1 ?
MrgX1 agonist: inactive; MrgX1 PAM: inactive; MrgX1 antag: inactive; RGS4 act: inactive; RGS4 block: inactive

How did CCOc1ccc(C2C(C#N)=C(C)NC3=C2C(=O)c2ccccc23)cc1 (stereo unspecified) do in these assays?
MrgX1 agonist: inactive; MrgX1 PAM: inactive; MrgX1 antag: inactive; RGS4 act: inactive; RGS4 block: inactive

Results for CNC(=O)COC(=O)c1nc(-n2nc(C)cc2C)ccc1Cl ?
MrgX1 agonist: inactive; MrgX1 PAM: inactive; MrgX1 antag: -6.77*; RGS4 act: inactive; RGS4 block: inactive; MrgX1 ant reconf: inactive; HEK293 Ca flux: inactive; HEK293 Ca counter: inactive; HEK293 Ca cntr2: inactive

What do the screens show for `COc1ccc(-c2csc(NC(=O)Cc3ccccc3F)n2)cc1OC`?
MrgX1 agonist: inactive; MrgX1 PAM: inactive; MrgX1 antag: -6.09*; RGS4 act: inactive; RGS4 block: inactive; MrgX1 ant reconf: 78.0%*; HEK293 Ca flux: inactive; HEK293 Ca counter: inactive; HEK293 Ca cntr2: inactive

What do the screens show for `COc1c2c(cc3oc(=O)c4c5ccc(O)cc5oc4c13)OC(C)(C)CC2`?
MrgX1 agonist: inactive; MrgX1 PAM: inactive; MrgX1 antag: inactive; RGS4 act: inactive; RGS4 block: inactive

Results for C[C@]12C(=O)N(c3ccc(Br)cc3)C(=O)N1[C@@H]1c3ccccc3OC[C@@H]1[C@H]2c1ccccc1 ?
MrgX1 agonist: inactive; MrgX1 PAM: inactive; MrgX1 antag: inactive; RGS4 act: inactive; RGS4 block: inactive

Results for COc1ccc(OC)c(NC(=O)CN(Cc2ccccc2)S(C)(=O)=O)c1 ?
MrgX1 agonist: inactive; MrgX1 PAM: inactive; MrgX1 antag: -9.14*; RGS4 act: inactive; RGS4 block: inactive; MrgX1 ant reconf: inactive; HEK293 Ca flux: inactive; HEK293 Ca counter: inactive; HEK293 Ca cntr2: inactive

What do the screens show for `Cc1cc(NC(=O)CNC(=O)C2CCCCC2)no1`?
MrgX1 agonist: inactive; MrgX1 PAM: inactive; MrgX1 antag: -5.26*; MrgX1 ant reconf: inactive; HEK293 Ca flux: inactive; HEK293 Ca counter: inactive; HEK293 Ca cntr2: inactive

Results for CCN(C(=O)CN1C(=O)/C(=C/c2ccccc2)SC1=S)C1CCS(=O)(=O)C1 (stereo unspecified) ?
MrgX1 agonist: inactive; MrgX1 PAM: inactive; MrgX1 antag: inactive; RGS4 act: inactive; RGS4 block: inactive

How did CCn1cc(/C=C(\NC(=O)c2ccccc2)C(=O)NCCCN2CCOCC2)c2ccccc21 do in these assays?
MrgX1 agonist: inactive; MrgX1 PAM: inactive; MrgX1 antag: inactive; RGS4 act: inactive; RGS4 block: inactive

Results for O=[N+]([O-])c1ccc(/C([O-])=C(/C(=S)NCc2ccco2)[n+]2ccccc2)cc1 ?
MrgX1 agonist: inactive; MrgX1 PAM: inactive; MrgX1 antag: inactive; RGS4 act: inactive; RGS4 block: inactive

How did COc1ccc(Nc2oc(-c3ccc(OC)cc3)nc2C#N)cc1 do in these assays?
MrgX1 agonist: inactive; MrgX1 PAM: inactive; MrgX1 antag: -5.77*; RGS4 act: inactive; RGS4 block: inactive; MrgX1 ant reconf: inactive; HEK293 Ca flux: inactive; HEK293 Ca counter: inactive; HEK293 Ca cntr2: inactive

How did O=C(O)CN1C(=O)C(=O)N(Cc2ccc(Cl)cc2Cl)C1=O do in these assays?
MrgX1 agonist: inactive; MrgX1 PAM: inactive; MrgX1 antag: inactive; RGS4 act: inactive; RGS4 block: inactive

Results for Cc1c(C(=O)NCC2CCCO2)oc2ccc(S(=O)(=O)N3CCCCC3)cc12 (stereo unspecified) ?
MrgX1 agonist: inactive; MrgX1 PAM: inactive; MrgX1 antag: -7.22*; RGS4 act: inactive; RGS4 block: inactive; MrgX1 ant reconf: 84.4%*; HEK293 Ca flux: inactive; HEK293 Ca counter: inactive; HEK293 Ca cntr2: inactive

Results for C(=N\n1cnnc1)/c1ccc2ncccc2c1 ?
MrgX1 agonist: inactive; MrgX1 PAM: inactive; MrgX1 antag: -4.66*; RGS4 act: inactive; RGS4 block: inactive; MrgX1 ant reconf: inactive; HEK293 Ca flux: inactive; HEK293 Ca counter: inactive; HEK293 Ca cntr2: inactive

How did COc1ccc(NC(=O)CSc2nnc3c4c(nc(-c5ccccc5)n23)CC(C)(C)OC4)cc1 do in these assays?
MrgX1 agonist: inactive; MrgX1 PAM: inactive; MrgX1 antag: -7.24*; RGS4 act: inactive; RGS4 block: inactive; MrgX1 ant reconf: inactive; HEK293 Ca flux: inactive; HEK293 Ca counter: inactive; HEK293 Ca cntr2: inactive

How did COc1ccc(C)cc1NC(=O)c1nnn(Cc2cc(C)ccc2C)c1N do in these assays?
MrgX1 agonist: inactive; MrgX1 PAM: inactive; MrgX1 antag: -5.18*; RGS4 act: inactive; RGS4 block: inactive; MrgX1 ant reconf: inactive; HEK293 Ca flux: inactive; HEK293 Ca counter: inactive; HEK293 Ca cntr2: inactive

What do the screens show for `COc1ccc(CCC(=O)Nc2ccc(Cl)c(S(=O)(=O)N3CCCC3)c2)cc1`?
MrgX1 agonist: inactive; MrgX1 PAM: inactive; MrgX1 antag: -5.94*; RGS4 act: inactive; RGS4 block: inactive; MrgX1 ant reconf: 78.1%*; HEK293 Ca flux: inactive; HEK293 Ca counter: inactive; HEK293 Ca cntr2: inactive

How did CC(c1ccccc1)N1CCN(C(=O)CCl)CC1 (stereo unspecified) do in these assays?
MrgX1 agonist: inactive; MrgX1 PAM: inactive; MrgX1 antag: inactive; RGS4 act: inactive; RGS4 block: inactive

What do the screens show for `CNC(=O)Nc1cc(C(F)(F)F)cc(C(F)(F)F)c1`?
MrgX1 agonist: inactive; MrgX1 PAM: inactive; MrgX1 antag: inactive; RGS4 act: inactive; RGS4 block: inactive

Results for CCN(Cc1ccccc1)C(=O)COC(=O)c1cc(Cl)nc(Cl)c1 ?
MrgX1 agonist: inactive; MrgX1 PAM: inactive; MrgX1 antag: inactive; RGS4 act: inactive; RGS4 block: inactive

Results for COC(=O)c1cc(OC)c(OC)cc1NC(=O)CSc1ccccc1 ?
MrgX1 agonist: inactive; MrgX1 PAM: inactive; MrgX1 antag: inactive; RGS4 act: inactive; RGS4 block: inactive

Assay outcomes: PubChem, Johns Hopkins Ion Channel Center
